Publication PMC5357090 (Saudi Pharmaceutical Journal : SPJ, 2016)
Read-outs that look alike come from different tables or passages of the source.

Tests used:
HeLa = test: In vitro anticancer activity, MTT assay, HeLa; type: cell-based, human; details: for IC50: Homo sapiens, HeLa, 48 h; for anticancer activity against HeLa cells (in words): MTT, 48 h exposure, compared with the standard cisplatin
Procedure, shortened: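 HeLa cells came from NCCS and were kept in MEM with 10% FBS at 37 °C and 5% CO2. Cells were seeded at 10,000/well in 5% FBS medium and left 24 h to attach. DMSO solutions were diluted in serum-free medium to 6.25–100 µM (five concentrations) and applied for 48 h, in triplicate. MTT was added for 4 h at 37 °C, formazan dissolved in DMSO, and A570 read. % inhibition was taken against untreated control. IC50 came from nonlinear regression against log concentration.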

MCF-7 = test: In vitro anticancer activity, MTT assay, MCF-7; type: cell-based; details: for IC50: Homo sapiens, MCF7, 48 h, read-out: IC50 MCF-7; for anticancer activity against MCF-7 cells (in words): MTT, 48 h exposure, compared with the standard cisplatin
α-amylase = test: α-Amylase assay; type: biochemical; details: compared to the standard acarbose; 50-1000 μm
Procedure, shortened: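 α-Amylase was used at 0.1 mg/mL in PBS (0.02 mol/L, pH 6.8). Enzyme was preincubated with the test solution at 37 °C for 5 min. The reaction was started with 1.0% (w/v) starch. It was stopped with DNS reagent (1% dinitrosalicylic acid, 0.05% Na2SO3, 1% NaOH), then heated at 100 °C for 5 min and cooled to room temperature. Absorbance was read at 540 nm.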

[1] = read-out: IC50 values, range over MCF-7 and HeLa cells

SMILES	IC50 (HeLa; read-out: IC50 HeLa) [µM]	IC50 (MCF-7) [µM]	inhibitory activity against α-amylase (in words) (α-amylase)	IC50 (HeLa; [1]) [µM]	anticancer activity against HeLa cells (in words) (HeLa)	anticancer activity against MCF-7 cells (in words) (MCF-7)
O=S(=O)(Nc1cccc(-c2nnc(C3CCCCC3)o2)c1)c1cc(Cl)cc(Cl)c1 [Compound 8c, 3,5-Dichloro-N-[3-(5-cyclohexyl-[1,3,4]oxadiazol-2-yl)-phenyl]-benzenesulphonamide]	≥ 100	≥ 100	better than all other compounds	–	–	–
Cc1ccc(C(=O)Nc2cccc(-c3nnc(C4CCCCC4)o3)c2)cc1 [Compound 7b, N-[3-(5-Cyclohexyl-[1,3,4]oxadiazol-2-yl)-phenyl]-4-methyl-benzamide]	≥ 100	≥ 100	–	–	–	–
O=C(C=Cc1ccco1)Nc1cccc(-c2nnc(C3CCCCC3)o2)c1 [Compound 7i, N-[3-(5-Cyclohexyl-[1,3,4]oxadiazol-2-yl)-phenyl]-3-furan-2-yl-acrylamide]	≥ 100	≥ 100	–	–	–	–
Cc1ccc(NC(=O)Nc2cccc(-c3nnc(C4CCCCC4)o3)c2)cc1 [Compound 6b, 1-[3-(5-Cyclohexyl-[1,3,4]oxadiazol-2-yl)-phenyl]-3-p-tolyl-urea]	30.4	23.5	moderate activities	23.5 to 45.6	significant activity	significant activity
Cc1ccc(S(=O)(=O)Nc2cccc(-c3nnc(C4CCCCC4)o3)c2)cc1 [Compound 8a, N-[3-(5-Cyclohexyl-[1,3,4]oxadiazol-2-yl)-phenyl]-4-methyl-benzenesulphonamide]	≥ 100	≥ 100	–	–	–	–
COc1cccc(NC(=O)Nc2cccc(-c3nnc(C4CCCCC4)o3)c2)c1 [Compound 6c, 1-[3-(5-Cyclohexyl-[1,3,4]oxadiazol-2-yl)-phenyl]-3-(3-methoxy-phenyl)-urea]	45.6	28.6	–	23.5 to 45.6	significant activity	significant activity
O=C(Nc1ccc(F)cc1)Nc1cccc(-c2nnc(C3CCCCC3)o2)c1 [Compound 6a, 1-[3-(5-Cyclohexyl-[1,3,4]oxadiazol-2-yl)-phenyl]-3-(4-fluoro-phenyl)-urea]	79.7	81.6	moderate activities	–	good activity	good activity
CC(C)(C)c1ccc(S(=O)(=O)Nc2cccc(-c3nnc(C4CCCCC4)o3)c2)cc1 [Compound 8b, 4-tert-Butyl-N-[3-(5-cyclohexyl-[1,3,4]oxadiazol-2-yl)-phenyl]-benzenesulphonamide]	62.9	60.9	–	–	good activity	good activity
O=C(Nc1cccc(-c2nnc(C3CCCCC3)o2)c1)c1cnccn1 [Compound 7e, Pyrazine-2-carboxylic acid [3-(5-cyclohexyl-[1,3,4]oxadiazol-2-yl)-phenyl]-amide]	≥ 100	≥ 100	moderate activities	–	–	–
O=C(Nc1cccc(-c2nnc(C3CCCCC3)o2)c1)c1ccco1 [Compound 7h, Furan-2-carboxylic acid [3-(5-cyclohexyl-[1,3,4]oxadiazol-2-yl)-phenyl]-amide]	≥ 100	≥ 100	–	–	–	–
O=C(Cc1c[nH]c2ccccc12)Nc1cccc(-c2nnc(C3CCCCC3)o2)c1 [Compound 7f, N-[3-(5-Cyclohexyl-[1,3,4]oxadiazol-2-yl)-phenyl]-2-(1H-indol-3-yl)-acetamide]	100	≥ 100	better than all other compounds	–	–	–
O=C(Nc1cccc(-c2nnc(C3CCCCC3)o2)c1)c1ccc(Cl)cc1 [Compound 7a, 4-Chloro-N-[3-(5-cyclohexyl-[1,3,4]oxadiazol-2-yl)-phenyl]-benzamide]	≥ 100	≥ 100	–	–	–	–
O=C(Nc1cccc(-c2nnc(C3CCCCC3)o2)c1)c1cc(F)cc(F)c1 [Compound 7d, N-[3-(5-Cyclohexyl-[1,3,4]oxadiazol-2-yl)-phenyl]-3,5-difluoro-benzamide]	58.8	62.4	moderate activities	–	good activity	good activity
O=C(Nc1cccc(-c2nnc(C3CCCCC3)o2)c1)C1CCCC1 [Compound 7g, Cyclopentane carboxylic acid [3-(5-cyclohexyl-[1,3,4]oxadiazol-2-yl)-phenyl]-amide]	≥ 100	≥ 100	moderate activities	–	–	–
O=C(Cc1ccccc1F)Nc1cccc(-c2nnc(C3CCCCC3)o2)c1 [Compound 7c, N-[3-(5-Cyclohexyl-[1,3,4]oxadiazol-2-yl)-phenyl]-2-(2-fluoro-phenyl)acetamide]	80.1	78.3	–	–	good activity	good activity
